Test results reported in ChEMBL document CHEMBL5247603, “Design, synthesis and anticancer evaluation of novel Se-NSAID hybrid molecules: Identification of a Se-indomethacin analog as a potential therapeutic for breast cancer” (Eur J Med Chem, 2022).
In brackets after ≈: the same amount, converted by molar mass. Activity calls are given as the source filed them. The calls are words filed in the database; no cut-off is given here.

Assays:
[1] = test system: MDA-MB-231; assay: Cytotoxicity against human MDA-MB-231 cells at 25 uM incubated for 24 hrs by trypan blue dye exclusion assay; format: functional
Method in brief: (§1)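 MCF-7 or MDA-MB-231 cells grown in RPMI 1640 with 10% FBS and 1% antibiotics at 37 °C, 5% CO2. Seeded at 6×10^4 cells/well for 24 h, then exposed to 5, 10 or 25 μM (DMSO stock) for 24 or 48 h. Cells harvested, mixed 1:2 with 0.4% trypan blue and counted on a hemocytometer; unstained cells scored as alive. Vehicle control DMSO.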

[2] = test system: MDA-MB-231; assay: Induction of apoptosis in human MDA-MB-231 cells assessed as viable cells at 6.5 uM after 24 hrs by caspase-3/7 based assay (reference value: 95.65 %); format: functional; conditions: read-out: Activity
[3] = test system: MCF7; assay: Induction of apoptosis in human MCF7 cells assessed as early apoptotic cells at 10 uM after 24 hrs by Annexin-V assay (reference value: 2.70 %); format: functional
[4] = Aqueous solubility of compound; format: physicochemical; conditions: aqueous medium
[5] = test system: MCF7; assay: Induction of apoptosis in human MCF7 cells assessed as viable cells at 10 uM after 24 hrs by Annexin-V assay (reference value: 84.80 %); format: functional; conditions: read-out: Activity
[6] = test system: MDA-MB-231; assay: Induction of apoptosis in human MDA-MB-231 cells assessed as early apoptotic cells at 6.5 uM after 24 hrs by Annexin-V assay (reference value: 3.70 %); format: functional
[7] = test system: MDA-MB-231; assay: Induction of apoptosis in human MDA-MB-231 cells assessed as early apoptotic cells at 6.5 uM after 24 hrs by caspase-3/7 based assay (reference value: 0.75 %); format: functional
[8] = test system: MCF7; assay: Induction of apoptosis in human MCF7 cells assessed as late apoptotic cells at 20 uM after 24 hrs by Annexin-V assay (reference value: 10.10 %); format: functional
[9] = test system: MCF7; assay: Induction of apoptosis in human MCF7 cells assessed as necrotic cells at 20 uM after 24 hrs by Annexin-V assay (reference value: 2.60 %); format: functional
[10] = test system: MCF7; assay: Induction of apoptosis in human MCF7 cells assessed as early apoptotic cells at 20 uM after 24 hrs by Annexin-V assay (reference value: 2.70 %); format: functional
[11] = test system: MCF7; assay: Induction of apoptosis in human MCF7 cells assessed as necrotic cells at 10 uM after 24 hrs by Annexin-V assay (reference value: 2.60 %); format: functional
[12] = test system: MCF7; assay: Induction of apoptosis in human MCF7 cells assessed as early apoptotic cells at 20 uM after 24 hrs by caspase-7/AAD based assay (reference value: 1.20 %); format: functional
[13] = test system: MDA-MB-231; assay: Inhibition of cell viability in human MDA-MB-231 cells after 24 to 48 hrs by trypan blue dye assay; format: functional, cell-based; conditions: dose 5-25 µM, time 24-48 hrs
Method in brief: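 Cells (MCF-7 or MDA-MB-231) seeded at 6×10^4 per well and left 24 h, then exposed to 5, 10 or 25 μM compound or DMSO vehicle for 24 or 48 h. Harvested cells were mixed 1:2 with 0.4% trypan blue and counted on a hemocytometer under bright field. Unstained cells were scored as alive, and results are given as percent alive cells.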

[14] = test system: MCF7; assay: Induction of apoptosis in human MCF7 cells assessed as necrotic cells at 20 uM after 24 hrs by caspase-7/AAD based assay (reference value: 0.85 %); format: functional
[15] = test system: MDA-MB-231; assay: Cytotoxicity against human MDA-MB-231 cells at 5 to 25 uM incubated for 48 hrs by trypan blue dye exclusion assay; format: functional, cell-based; conditions: dose 5-25 µM; method in brief: as §1
[16] = test system: MCF7; assay: Induction of apoptosis in human MCF7 cells assessed as necrotic cells at 10 uM after 24 hrs by caspase-7/AAD based assay (reference value: 0.85 %); format: functional

## COc1ccc2c(c1)c(CC(=O)[Se]CC#N)c(C)n2C(=O)c1ccc(Cl)cc1
[1]
  Activity: 40%
[2]
  viability at 6.5 µM: 73%
[3]
  Activity: 12.4%
[4]
  solubility: 9 µg/mL (≈ 19.6 µM)
[5]
  viability at 10 µM: 72.3%
[6]
  Activity: 5.4%
[7]
  Activity: 0.4%
[8]
  Activity: 36.05%
[9]
  Activity: 4.25%
[10]
  Activity: 9.65%
[11]
  Activity: 2.4%
[12]
  Activity: 3.45%
[13]
  inhibition: Dose-Dependent Effect
[14]
  Activity: 3.85%
[15]
  Activity: Active
[16]
  Activity: 3.85%
